GPR7 antag = antagonists of human GPR7 (neuropeptides B/W receptor 1); GPR7-expressing cells, fluorescence antagonist assay; AID 1861; P48145; 290,000 compounds, 1.1% hits; inhibition, % at 4.4 µM; in the data active means inhibition above about 16%, passing the limit was not always enough;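 further: cells stimulated with the agonist NPW; 0% = agonist with vehicle and 100% = vehicle without agonist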
Target sequence (P48145 whole entry, looked up): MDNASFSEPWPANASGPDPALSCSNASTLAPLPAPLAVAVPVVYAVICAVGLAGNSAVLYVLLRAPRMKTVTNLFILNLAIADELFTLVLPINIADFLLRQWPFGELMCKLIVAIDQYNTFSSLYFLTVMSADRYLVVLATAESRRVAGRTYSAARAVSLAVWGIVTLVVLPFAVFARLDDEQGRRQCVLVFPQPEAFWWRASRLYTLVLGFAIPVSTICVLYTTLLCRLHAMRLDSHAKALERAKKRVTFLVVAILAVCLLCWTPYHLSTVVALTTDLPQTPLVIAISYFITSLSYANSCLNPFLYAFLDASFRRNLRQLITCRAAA
OX1R antag-1 = blocks the human orexin 1 receptor. O43613. CHO/OX1R cells, Fluo-8 calcium fluorescence, orexin A. inhibition, % at 5 µM. 330,000 compounds, 0.43% hits;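 active means inhibition above its plate's threshold, mean inhibition of all tested compounds on the plate plus 3 SD, cut at about 37% in these data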;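 further: 0% = orexin A challenge wells and 100% = SB-334867-A antagonist wells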
CHO parental Ca = counter-screen for OX1R antagonists: effect in parental CHO cells; inhibition, % at 5.6 µM; AID 463079; parental CHO-K1, ATP-induced calcium, Fluo-8 fluorescence; 330,000 compounds, 0.63% hits;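 active means inhibition above that plate's mean sample inhibition plus 3 SD, cut at about 26% in these data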;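 further: 0% = ATP-challenged DMSO wells and 100% = DMSO wells without ATP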
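Material – parental CHO cells · Reagent – ATP stimulus · Compound – single nominal dose of 5.6 µM per compound · Detection – Fluo-8 fluorescence · Read-out basis – percent inhibition of calcium signal · Controls – ATP-challenged DMSO wells low, unchallenged DMSO wells high · Repeats – no replicates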
TAAR1 antagonist = human TAAR1 antagonism; 360,000 compounds, 1.5% hits; CHO RD-HGA16 TAAR1, Fluo-8 calcium fluorescence, antagonist; inhibition, % at 3 µM; AID 624466;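 active means inhibition above a per-plate cutoff, the mean inhibition of test compounds on that plate plus 3 SD, cut at about 49% in these data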;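 further: 0% = DMSO plus EC80 beta-PEA response and 100% = DMSO alone without agonist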
Target sequence (Q96RJ0 whole entry, looked up): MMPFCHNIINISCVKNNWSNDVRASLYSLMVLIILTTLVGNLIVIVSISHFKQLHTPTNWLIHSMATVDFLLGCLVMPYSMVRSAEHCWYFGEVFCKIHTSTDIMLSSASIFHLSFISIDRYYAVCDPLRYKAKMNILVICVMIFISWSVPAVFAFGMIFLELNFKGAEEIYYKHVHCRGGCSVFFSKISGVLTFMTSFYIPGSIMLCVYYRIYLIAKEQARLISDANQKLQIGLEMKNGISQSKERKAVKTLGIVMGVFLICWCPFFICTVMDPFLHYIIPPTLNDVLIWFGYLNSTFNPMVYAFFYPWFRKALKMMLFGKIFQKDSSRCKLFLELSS
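Test system: hTAAR1-expressing CHO RD-HGA16 cells, Gα16-coupled; Probe or stimulus: EC80 β-phenethylamine stimulus; Compound dosing: single nominal final test compound concentration of 3 µM; Timing: 140 s kinetic read after compound, 140 s after agonist; Signal: Fluo-8 calcium-sensitive fluorescence; Measure: % inhibition of agonist calcium response; Controls: DMSO and EC80 PEA controls.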
OX1R antag-2 = antagonists of human orexin 1 receptor (OX1R). 330,000 compounds, 1.8% hits. inhibition, % at 6.6 µM. AID 485270. O43613. OX1R-expressing cells, FRET antagonist read-out; in the data active means inhibition mostly above about 38%, no sharp cut-off; inactive means mostly below about 40%;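 further: 0% = agonist challenge alone and 100% = reference antagonist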
TAAR1 ag = human TAAR1 agonism. CHO RD-HGA16 TAAR1, Fluo-8 calcium fluorescence; vehicle wells 0%, saturating PEA agonist 100%. activation, % at 3 µM. Q96RJ0. 360,000 compounds, 0.99% hits. AID 624467;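 active means activation above the mean activation of all test compounds in the run plus 3 SD, cut at about 38% in these data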
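Test system: RD-HGA16 (CHO) cells co-expressing Gα16 and hTAAR1 / Benchmarks: DMSO vehicle as 0%, PEA at EC100 as 100% / Repeats: no replicates (n 1) / Measure: % activation from peak over basal fluorescence ratio, DMSO-to-PEA scaled / Timing: 17-24 h plating, Fluo-8 75 min 37 °C, 30 min RT / Technique: kinetic Fluo-8 calcium fluorescence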
nonsel antag count = nonselective antagonist in TAAR1 antagonist counter-screen; shares compounds with TAAR1 antagonist; counterscreen cell line, calcium fluorescence, antagonist mode; 2,400 compounds, 77% hits; inhibition, % at 3 µM; in the data active means inhibition above about 22%;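 further: CHO-Ga16 host cells stimulated with ATP at an EC80 level; 0% = agonist EC80 plus vehicle and 100% = vehicle without agonist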
TAAR1 antag conf = confirmation of human TAAR1 antagonists | shares compounds with TAAR1 antagonist | TAAR1-expressing cells, fluorescence antagonist read-out | inhibition, % at 3 µM | 2,400 compounds, 40% hits; in the data active means inhibition above about 49%;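 further: CHO-Ga16 host cells challenged with agonist PEA near its EC80; 0% = agonist at EC80 plus vehicle and 100% = vehicle with no agonist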
Ga16 nonsel ag = nonselective Ga16 agonism, counter-screen | shares compounds with TAAR1 antagonist | activation, % at 3 µM | 2,400 compounds, 18% hits | Ga16-expressing cells, calcium fluorescence, agonist counterscreen; in the data active means activation above about 12%;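 further: 0% = vehicle wells and 100% = saturating stimulus response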
TAAR1 ag counter = counter-screen for human TAAR1 antagonists: TAAR1 agonists; AID 651955; 2,400 compounds, 2% hits; shares compounds with TAAR1 antagonist; hTAAR1 cell line, fluorescence activation, agonist mode; activation, % at 3 µM; in the data active means activation above about 37%;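 further: CHO cells stably expressing TAAR1 with calcium dye readout; 0% = DMSO vehicle and 100% = full agonist response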
Starred values were filed as active, the others as inactive; nt = not tested or not shown. Compounds with a hit are over-represented: about 4.6% of the library has one in this group of screens.

SMILES	GPR7 antag	OX1R antag-1	CHO parental Ca	TAAR1 antagonist	OX1R antag-2	TAAR1 ag	nonsel antag count	TAAR1 antag conf	Ga16 nonsel ag	TAAR1 ag counter
COc1ccc(/C=C/C(=O)Nc2ccc(C)c(S(=O)(=O)N3CCOCC3)c2)cc1	nt	7	-11	65*	10	19	31*	45	13*	10
COc1ccc(-c2c(C#N)c(N)nc3c2CCc2ccccc2-3)cc1OC	2	-6	-10	60*	3	23	31*	52*	9	24
COc1ccccc1-c1cc(NC(C)=O)c2ncc(-c3cccc(C(C)=O)c3)n2c1	nt	nt	nt	86*	nt	3	32*	53*	7	3
COc1ccccc1CNC(=O)CSCc1cnn(-c2ccccc2)c1-n1cccc1	-7	-21	-17	2	15	4	nt	nt	nt	nt
COc1cc(NC(=O)c2ccc(-c3cccc(F)c3)o2)ccc1NC(=O)c1ccccc1Cl	nt	-5	-12	55*	9	8	23*	37	3	2
C=CCN1C(=O)N(c2ccccc2)C(=O)C1CC(=O)Nc1ccc(OC)cc1 (stereo not given)	9	-10	-2	-9	5	0	nt	nt	nt	nt
CC(=O)Nc1ccc(S(=O)(=O)N[C@@H](C)C(=O)OCC(=O)c2ccc[nH]2)cc1	nt	-2	6	-3	0	1	nt	nt	nt	nt
COCc1c(C(=O)Nc2ccc3nc(N4CCOCC4)sc3c2)oc2ccccc12	nt	15	-23	27	19	10	nt	nt	nt	nt
COc1ccc(C2=NS(=O)(=O)N(C)C(C(=O)N3CCc4ccccc4C3)=C2)cc1OC	2	-3	-1	68*	16	24	40*	50*	11	51*
COc1ccccc1OCCSc1nc2ccccc2n1CC(=O)O	nt	nt	nt	-14	nt	0	nt	nt	nt	nt
O=C(/C=C/c1ccccc1)Nc1cccc(C(=O)NCCCc2ccccc2)c1	nt	nt	nt	77*	nt	12	35*	50*	8	7
Cc1ccc(NC(=O)c2cc(C(C)(C)C)nn2Cc2ccccc2)cc1	-20	-17	-17	61*	12	6	24*	42	5	1
O=S(=O)(NCc1ccncc1)c1ccc(F)c(F)c1	nt	nt	nt	4	nt	7	nt	nt	nt	nt
CC(C)(C)c1ccc(OCc2ccc(C(=O)Nc3cccnc3)o2)cc1	-7	35	29*	75*	8	9	50*	61*	11	12
COC(=O)c1cc2c(c3c4cc(C)ccc4n(C(=O)c4ccccc4)c13)C(=O)N(Cc1ccccc1)C2	nt	nt	nt	67*	nt	8	29*	56*	7	5
COc1ccc(-c2nc(C#N)c(NCc3ccccc3Cl)o2)cc1	-13	-13	-8	53*	14	16	4	7	1	6
COc1ccc(Br)cc1CN(C)C(=O)c1ccccc1OCc1c(C)noc1C	nt	-25	-40	57*	11	9	23*	33	7	4
Cc1ccc(NCCC#N)cc1C	-1	-8	-2	10	6	1	nt	nt	nt	nt
NC(=O)COc1ccc2oc(=O)cc(-c3cc4ccccc4o3)c2c1	-9	-21	-20	3	6	8	nt	nt	nt	nt
CCOc1ccc(NC(=O)CN(C)C(=O)c2cc(-c3ccncc3)nc3ccccc23)cc1OCC	nt	-16	-18	67*	12	8	30*	43	7	7
O=C(Nc1nccs1)c1ccc([N+](=O)[O-])cc1Cl	-3	2	2	2	60	-1	nt	nt	nt	nt
O=[N+]([O-])c1cccnc1SCc1c(F)cccc1Cl	-18	-31	-7	52*	24	10	16	27	3	9
Cc1ccc(NC(=O)CN(C)C(=O)c2ccccc2Cc2ccccc2)cc1	nt	nt	nt	23	nt	8	nt	nt	nt	nt
O=C1C2C3CCC(C3NCc3ccccc3)C2C(=O)N1Cc1ccccc1 (stereo not given)	1	-18	-28	55*	23	6	20	34	6	9
O=C(C1CCN(S(=O)(=O)c2cccc3cccnc23)CC1)N1CCn2c1nc1ccccc12	-1	-27	-2	60*	12	9	28*	44	8	7
SMILES	GPR7 antag	OX1R antag-1	CHO parental Ca	TAAR1 antagonist	OX1R antag-2	TAAR1 ag	nonsel antag count	TAAR1 antag conf	Ga16 nonsel ag	TAAR1 ag counter
COc1ccc(/C=C2/C(=O)C(C)(C(C)C)CCC2C)cc1 (stereo not given)	-10	-12	5	-6	-9	0	nt	nt	nt	nt
C[C@]12CC[C@H]3C(=CCc4cc(O)ccc43)[C@@H]1CCC2=O	7	-2	-4	83*	8	16	35*	59*	12*	13
COc1ccc(N2CCN(CC(=O)Nc3ccccc3C(=O)NC(C)c3ccccc3)CC2)cc1 (stereo not given)	nt	nt	nt	61*	nt	16	15	39	7	16
Cc1ccc(S(=O)(=O)N(CC(=O)N2CCCC2)C2CCCCC2)cc1	-18	-20	-12	5	4	8	nt	nt	nt	nt
CN(C/C=C/c1ccccc1[N+](=O)[O-])Cc1ccccc1	-6	-16	-13	-2	24	2	nt	nt	nt	nt
O=C(NCCCCc1ccccc1)c1cccc(NC(=O)C2CCCC2)c1	nt	nt	nt	64*	nt	9	25*	42	10	12
CC(=O)N1CCN(C(=O)c2cc(-c3cccc4ccccc34)nc3ccccc23)CC1	-16	-31	-18	67*	5	12	33*	48	9	10
CCOC(=O)c1c(C)oc2ccc(O)c(CN(C)C)c12	-2	-16	-12	4	9	7	nt	nt	nt	nt
CCCCC(CC)C(=O)Nc1cc(C(=O)NCCC)ccc1N1CCC2(CC1)CC(c1cccc(Br)c1)=NO2 (stereo not given)	nt	-28	-20	1	28	3	nt	nt	nt	nt
O=C(Nc1ccc(Cn2cccn2)cc1)c1ccc(COc2ccccc2Br)cc1	-6	-2	-10	88*	44	6	37*	66*	7	7
COc1ccc(CNC(=O)COc2ccc(S(=O)(=O)N3CCCCC3)cc2Cl)cc1	-1	-12	-10	73*	26	10	26*	45	10	13
O=C(Cc1ccccc1)NCC(=O)N1CCc2ccccc2C1	-5	-9	-11	-7	0	-1	nt	nt	nt	nt
